From ChEMBL document CHEMBL5653614, “Rescue of fragile X syndrome phenotypes in Fmr1 KO mice by the small-molecule PAK inhibitor FRAX486” (Proc Natl Acad Sci U S A, 2013)
pIC50: −log10 of the molar value. Calls of active or inactive are those of the source. The calls are words filed in the database; no cut-off is given here.

Key:
[1] = Drug concentration in FVB.129P2 mouse plasma at 20 mg/kg,sc and measured upto 18 hrs by LC-MS/MS analysis; format: ADME, organism-based
How it was run: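 WT FVB.129P2 mice got one s.c. injection of 20 mg/kg (2 mg/mL in 20% hydroxypropyl-β-cyclodextrin). Blood and forebrain were collected at time points from 15 min to 24 h. Forebrain was weighed, snap-frozen and homogenized in 2 volumes of cold PBS. Drug quantified by LC-MS/MS. n = 2–3, mean ± SEM.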

[2] = molecular target: Serine/threonine-protein kinase PAK 2 (Homo sapiens, UniProt Q13177); test: Inhibition of PAK2 (unknown origin) by Z'-LYTE functional assay
How it was run: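 Full-length PAK isoforms phosphorylating an optimized peptide substrate in a Z-LYTE biochemical kinase assay, 10-point inhibitor titration. Duplicates (n = 2, mean ± SEM) plotted semilog; IC50 from a variable-slope sigmoidal dose–response fit.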

[3] = tested on: Mus musculus; test: Anti-seizure activity against 124dB loud auditory stimulus induced Fmr1 knockout FVB.129P2-Fmr1tm1Cgr/J mouse model of audiogenic seizure assessed as decrease in sound-induced wild running at 10 mg/kg,sc for 5 days followed by audiogenic seizure induction after 8 hrs post-treatment by audiogenic seizure assay (Rvb=100%); format: functional; set-up: scale not given: the % may be the effect or the level left; details: time 5 day
How it was run: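 Adult male Fmr1 KO mice given 10 or 20 mg/kg s.c. daily for 5 d in 20% hydroxypropyl-β-cyclodextrin vehicle. AGS assay run 8 h after the final injection: 2 min acclimation in an acrylic chamber, then a 124 dB auditory stimulus. Incidence of wild running and seizure recorded; χ2 comparison with vehicle.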

[4] = tested on: Mus musculus; test: Protective activity in Fmr1 knockout FVB.129P2-Fmr1tm1Cgr/J mouse assessed as decrease in apical dendritic spine density in layer II/III pyramidal neurons segment 9 at 20 mg/kg, sc and measured after 8 hrs by Golgi-Cox technique analysis; format: functional, organism-based
How it was run: (§1)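 Adult male WT and Fmr1 KO FVB mice given 20 mg/kg s.c. or vehicle; brains collected 8 h later and Golgi stained. Apical dendrites of layer II/III pyramidal neurons in temporal cortex, originating 50–100 µm from the soma, were divided into ten 10-µm segments and spines counted. 40–60 neurons from 4–6 mice per group; one-way ANOVA.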

[5] = tested on: Mus musculus; test: Protective activity in FVB.129P2-Pde6b+ Tyr c-ch/AntJ wild type mouse assessed as decrease in time spent in moving at 20 mg/kg, sc for 5 days and measured for 30 mins by open field assay; format: functional, organism-based; details: time 5.0 day
How it was run: (§2)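 Adult male WT and Fmr1 KO mice dosed s.c. at 20 mg/kg or vehicle for 5 d; tested 4–5.5 h after dosing. Single mouse in a novel open field for 30 min, tracked by infrared sensors in 1-min bins; bar-graph values averaged over minutes 18–30. Mice beyond 2 SD in total distance, or immobile for 5 consecutive minutes, were excluded.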

[6] = tested on: Mus musculus; test: Anti-seizure activity against 124dB loud auditory stimulus induced Fmr1 knockout FVB.129P2-Fmr1tm1Cgr/J mouse model of audiogenic seizure assessed as decrease in sound-induced wild running at 10 mg/kg,sc for 8 hrs followed by audiogenic seizure induction by audiogenic seizure assay (Rvb=100%); format: functional; set-up: scale not given: the % may be the effect or the level left
How it was run: (§3)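 Adult male mice (10–17 wk). Single s.c. dose (0, 10, 20 or 30 mg/kg) in 20% (wt/vol) hydroxypropyl-β-cyclodextrin vehicle; AGS induced 8 h later. Mouse acclimated 2 min in a clear acrylic two-chamber box, then exposed to a 124 dB sound. Scored as percentage of animals showing each sequential phase (wild running, seizure, death by respiratory arrest); χ2 test against vehicle.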

[7] = tested on: Mus musculus; test: Protective activity in Fmr1 FVB.129P2-Pde6b+ Tyr c-ch/AntJ wild type mouse assessed as change in apical dendritic spine density in cortical neuron at 20 mg/kg, sc and measured after 8 hrs by Golgi-Cox technique analysis; format: functional, organism-based; details: Cortical neurone
[8] = Toxicity in Fmr1 knockout FVB.129P2-Fmr1tm1Cgr/J mouse assessed as body weight change at 20 mg/kg,sc for 21 days; format: organism-based; details: in vivo, 504 h, time 21 day
[9] = tested on: Mus musculus; test: Anti-seizure activity against 124dB loud auditory stimulus induced Fmr1 knockout FVB.129P2-Fmr1tm1Cgr/J mouse model of audiogenic seizure assessed as decrease in sound-induced wild running at 20 mg/kg,sc for 8 hrs followed by audiogenic seizure induction by audiogenic seizure assay (Rvb=100%); format: functional; set-up: scale not given: the % may be the effect or the level left; how it was run: as §3
[10] = tested on: Mus musculus; test: Protective activity in Fmr1 knockout FVB.129P2-Fmr1tm1Cgr/J mouse model of Fragile X syndrome assessed as decrease in time spent in moving at 20 mg/kg, sc for 5 days and measured for 30 mins by open field assay; format: functional, organism-based; details: time 5.0 day; how it was run: as §2
[11] = tested on: Mus musculus; test: Protective activity in FVB.129P2-Pde6b+ Tyr c-ch/AntJ wild type mouse assessed as decrease in distance travelled at 20 mg/kg, sc for 5 days and measured during 18 to 30 mins by open field assay; format: functional, organism-based; details: time 5.0 day; how it was run: as §2
[12] = tested on: Mus musculus; test: Protective activity in Fmr1 knockout FVB.129P2-Fmr1tm1Cgr/J mouse assessed as decrease in apical dendritic spine density in layer II/III pyramidal neurons segment 1 at 20 mg/kg, sc and measured after 8 hrs by Golgi-Cox technique analysis; format: functional, organism-based; how it was run: as §1
[13] = tested on: Mus musculus; test: Protective activity in FVB.129P2-Pde6b+ Tyr c-ch/AntJ wild type mouse assessed as decrease in stereotypy count at 20 mg/kg, sc for 5 days by open field assay; format: functional, organism-based; details: time 5.0 day; how it was run: as §2
[14] = tested on: Mus musculus; test: Protective activity in Fmr1 knockout FVB.129P2-Fmr1tm1Cgr/J mouse assessed as decrease in apical dendritic spine density in layer II/III pyramidal neurons segment 8 at 20 mg/kg, sc and measured after 8 hrs by Golgi-Cox technique analysis; format: functional, organism-based; how it was run: as §1
[15] = tested on: Mus musculus; test: Protective activity in Fmr1 knockout FVB.129P2-Fmr1tm1Cgr/J mouse assessed as change in basal dendritic spine density in cortical neuron at 20 mg/kg, sc and measured after 8 hrs by Golgi-Cox technique analysis; format: functional, organism-based; details: Cortical neurone

Chain of Serine/threonine-protein kinase PAK 2 (Q13177 whole entry, canonical isoform): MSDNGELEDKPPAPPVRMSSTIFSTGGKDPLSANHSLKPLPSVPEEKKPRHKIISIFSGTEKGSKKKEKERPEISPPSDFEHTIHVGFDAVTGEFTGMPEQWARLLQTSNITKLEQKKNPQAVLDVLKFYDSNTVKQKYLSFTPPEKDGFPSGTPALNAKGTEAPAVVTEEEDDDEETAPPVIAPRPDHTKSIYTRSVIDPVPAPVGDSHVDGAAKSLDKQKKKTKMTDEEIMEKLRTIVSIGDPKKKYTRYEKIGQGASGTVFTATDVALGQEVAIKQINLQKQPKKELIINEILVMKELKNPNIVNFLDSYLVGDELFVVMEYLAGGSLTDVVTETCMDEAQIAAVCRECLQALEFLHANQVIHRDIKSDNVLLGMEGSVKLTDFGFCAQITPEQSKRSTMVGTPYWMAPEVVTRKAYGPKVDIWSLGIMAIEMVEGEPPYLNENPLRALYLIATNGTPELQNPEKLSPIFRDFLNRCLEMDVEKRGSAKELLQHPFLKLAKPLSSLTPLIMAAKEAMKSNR

concentration at 18 h [1]: > 0.1 µg/mL | pIC50 [2]: 7.40
Structure (SMILES): CCn1c(=O)c(-c2ccc(Cl)cc2Cl)cc2cnc(Nc3ccc(N4CCNCC4)c(F)c3)nc21
Activity [3]: 75% | Activity [4]: inactive | Activity [5]: Active | Activity [6]: 80% | Activity [7]: inactive | Activity [8]: Non-Toxic | Activity [9]: 25% | Activity [10]: Active | Activity [11]: Active | Activity [12]: inactive | Activity [13]: Active | Activity [14]: inactive | Activity [15]: inactive
